Measured values: ChEMBL document CHEMBL1145341, “Synthesis and biological evaluation of bisindenoisoquinolines as topoisomerase I inhibitors” (2006)
The source made the active and inactive calls. The calls are words filed in the database; no cut-off is given here.

Columns and labels:
[1] = tested on: MDA-MB-435; assay: Antiproliferative activity against human MDA-MB-435 cell line; assay type: functional
[2] = tested on: OVCAR-3; assay: Antiproliferative activity against human OVCAR-3 cell line; assay type: functional
[3] = tested on: HCT-116; assay: Antiproliferative activity against human HCT116 cell line; assay type: functional
[4] = tested on: HOP-62; assay: Antiproliferative activity against human HOP62 cell line; assay type: functional
[5] = tested on: DU-145; assay: Antiproliferative activity against human DU145 cell line; assay type: functional
[6] = tested on: SN12C; assay: Antiproliferative activity against human SN12C cell line; assay type: functional
[7] = tested on: SF-539; assay: Antiproliferative activity against human SF539 cell line; assay type: functional
[8] = tested on: UACC-62; assay: Antiproliferative activity against human UACC62 cell line; assay type: functional
[9] = target: T1, DNA topoisomerase 1 (Homo sapiens) (UniProt P11387); assay: Inhibition of human recombinant Top1-mediated DNA cleavage upto 10 uM
T1 sequence (whole entry): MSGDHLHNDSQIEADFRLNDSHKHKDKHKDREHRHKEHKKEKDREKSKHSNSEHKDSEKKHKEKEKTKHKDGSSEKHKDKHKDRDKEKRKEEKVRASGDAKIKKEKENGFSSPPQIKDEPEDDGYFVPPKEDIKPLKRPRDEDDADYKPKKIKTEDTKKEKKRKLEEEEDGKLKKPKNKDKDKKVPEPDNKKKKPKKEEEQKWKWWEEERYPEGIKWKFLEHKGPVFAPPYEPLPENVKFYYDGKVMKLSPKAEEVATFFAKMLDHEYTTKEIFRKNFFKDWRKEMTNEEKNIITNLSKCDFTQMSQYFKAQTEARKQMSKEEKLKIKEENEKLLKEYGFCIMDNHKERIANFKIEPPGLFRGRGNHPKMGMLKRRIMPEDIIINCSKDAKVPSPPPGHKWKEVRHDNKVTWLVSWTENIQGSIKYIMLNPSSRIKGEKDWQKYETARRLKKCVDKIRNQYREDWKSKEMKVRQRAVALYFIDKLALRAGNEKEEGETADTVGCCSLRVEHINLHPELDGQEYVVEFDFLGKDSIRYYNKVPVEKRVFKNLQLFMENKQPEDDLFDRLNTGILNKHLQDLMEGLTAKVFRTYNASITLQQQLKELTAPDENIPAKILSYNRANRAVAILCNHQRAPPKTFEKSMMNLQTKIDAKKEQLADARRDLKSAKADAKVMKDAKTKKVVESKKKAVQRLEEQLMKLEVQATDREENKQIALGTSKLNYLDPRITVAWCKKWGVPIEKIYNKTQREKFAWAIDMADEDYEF
Outline: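 Baculovirus-purified human recombinant Top1. Substrate: 161 bp PvuII/HindIII fragment of pBluescript SK(-), 3′-end labeled with [α-32P]-dGTP by Klenow fill-in, about 50 000 dpm per reaction. Compounds up to 10 µM, 22 °C for 30 min; stopped with 0.5% SDS (final). Denaturing 16% polyacrylamide/7 M urea gels, phosphorimaging. Cleavage scored semiquantitatively (+ to ++++) against a reference indenoisoquinoline and 1 µM camptothecin.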

[10] = tested on: Panel (12 tumour cell lines); assay: Net cell kill in ip dosed mouse implanted with 12 human tumor cell lines; assay type: functional, organism-based

SMILES	GI50 [1]	GI50 [2]	GI50 [3]	GI50 [5]	Activity [9]	GI50 [4]	GI50 [6]	GI50 [7]	GI50 [8]	Activity [10]
O=C1c2ccccc2-c2c1c1ccccc1c(=O)n2CCCNCCNCCCn1c2c(c3ccccc3c1=O)C(=O)c1ccccc1-2	933 nM	1020 nM	< 10 nM	< 10 nM	Active	< 10 nM	< 10 nM	–	52 nM	–
O=C1c2ccccc2-c2c1c1ccccc1c(=O)n2CCNCCCNCCn1c2c(c3ccccc3c1=O)C(=O)c1ccccc1-2	24 nM	93 nM	< 5 nM	79 nM	Active	339 nM	< 5 nM	155 nM	182 nM	inactive
O=C1c2ccccc2-c2c1c1ccccc1c(=O)n2CCCN1CCN(CCCn2c3c(c4ccccc4c2=O)C(=O)c2ccccc2-3)CC1	> 100000 nM	> 100000 nM	35500 nM	24000 nM	–	12900 nM	15500 nM	> 100000 nM	> 100000 nM	–
COc1cc2c3c(n(CCNCCCNCCn4c5c(c6cc(OC)c(OC)cc6c4=O)C(=O)c4ccccc4-5)c(=O)c2cc1OC)-c1ccccc1C3=O	813 nM	269 nM	45 nM	209 nM	–	68 nM	28 nM	170 nM	1230 nM	–
CC(C)(C)OC(=O)N(CCCN(CCn1c2c(c3ccccc3c1=O)C(=O)c1ccccc1-2)C(=O)OC(C)(C)C)CCn1c2c(c3ccccc3c1=O)C(=O)c1ccccc1-2	> 50100 nM	21400 nM	22900 nM	> 50100 nM	–	22400 nM	> 50100 nM	> 50100 nM	> 50100 nM	–
CC(=O)O[C@H]1C(=O)[C@@]2(C)[C@H]([C@H](OC(=O)c3ccccc3)[C@]3(O)C[C@H](OC(=O)[C@H](O)[C@@H](NC(=O)c4ccccc4)c4ccccc4)C(C)=C1C3(C)C)[C@]1(OC(C)=O)CO[C@@H]1C[C@@H]2O	–	–	–	–	–	–	–	–	–	Active
O=C1c2ccccc2-c2c1c1ccccc1c(=O)n2CCCNCCCn1c2c(c3ccccc3c1=O)C(=O)c1ccccc1-2	8910 nM	2950 nM	550 nM	1000 nM	–	794 nM	1550 nM	3630 nM	6610 nM	–
O=C1c2ccccc2-c2c1c1ccccc1c(=O)n2CCNCCNCCNCCNCCn1c2c(c3ccccc3c1=O)C(=O)c1ccccc1-2	126 nM	32 nM	200 nM	85 nM	–	977 nM	–	12 nM	–	–
CC[C@@]1(O)C(=O)OCc2c1cc1n(c2=O)Cc2cc3ccccc3nc2-1 [CAMPTOTHECIN]	40 nM	–	30 nM	10 nM	–	10 nM	20 nM	10 nM	10 nM	–
O=C1c2ccccc2-c2c1c1ccccc1c(=O)n2CCCCNCCCn1c2c(c3ccccc3c1=O)C(=O)c1ccccc1-2	562 nM	372 nM	56 nM	288 nM	–	28 nM	132 nM	–	513 nM	–

Now from value to compound, other results behind:

GI50 [1]	GI50 [2]	GI50 [3]	GI50 [5]	Activity [9]	SMILES	GI50 [4]	GI50 [6]	GI50 [7]	GI50 [8]	Activity [10]
3980 nM	9550 nM	331 nM	19500 nM	–	COc1cc2c3c(n(CCCNCCCNCCCn4c5c(c6cc(OC)c(OC)cc6c4=O)C(=O)c4ccccc4-5)c(=O)c2cc1OC)-c1ccccc1C3=O	1510 nM	240 nM	4170 nM	4270 nM	–
1660 nM	1660 nM	29 nM	182 nM	–	O=C1c2ccccc2-c2c1c1ccccc1c(=O)n2CCNCCNCCn1c2c(c3ccccc3c1=O)C(=O)c1ccccc1-2	32 nM	178 nM	–	331 nM	–
68000 nM	880 nM	43000 nM	> 100000 nM	–	COc1cc2c3c(n(CCCNCCCNCCCN)c(=O)c2cc1OC)-c1cc2c(cc1C3=O)OCO2	–	33000 nM	> 100000 nM	44000 nM	–
780 nM	1380 nM	180 nM	220 nM	–	NCCCn1c2c(c3ccccc3c1=O)C(=O)c1ccccc1-2	200 nM	160 nM	250 nM	260 nM	–
69200 nM	69200 nM	1910 nM	47900 nM	–	CC(C)(C)OC(=O)N(CCCCN(CCCn1c2c(c3ccccc3c1=O)C(=O)c1ccccc1-2)C(=O)OC(C)(C)C)CCCn1c2c(c3ccccc3c1=O)C(=O)c1ccccc1-2	11000 nM	36300 nM	8130 nM	93300 nM	–
107 nM	74 nM	< 10 nM	–	Active	O=C1c2ccccc2-c2c1c1ccccc1c(=O)n2CCCNCCCNCCCn1c2c(c3ccccc3c1=O)C(=O)c1ccccc1-2	< 10 nM	< 10 nM	11 nM	42 nM	inactive
> 50100 nM	13200 nM	14100 nM	> 50100 nM	–	CC(C)(C)OC(=O)N(CCCn1c2c(c3ccccc3c1=O)C(=O)c1ccccc1-2)CCN(CCCn1c2c(c3ccccc3c1=O)C(=O)c1ccccc1-2)C(=O)OC(C)(C)C	20000 nM	39800 nM	> 50100 nM	45700 nM	–
1000 nM	1150 nM	112 nM	331 nM	Active	O=C1c2ccccc2-c2c1c1ccccc1c(=O)n2CCNCCNCCNCCn1c2c(c3ccccc3c1=O)C(=O)c1ccccc1-2	48 nM	17 nM	275 nM	269 nM	inactive
1550 nM	1200 nM	–	–	–	CN(CCCn1c2c(c3ccccc3c1=O)C(=O)c1ccccc1-2)CCCn1c2c(c3ccccc3c1=O)C(=O)c1ccccc1-2	–	589 nM	1120 nM	2000 nM	–
> 25100 nM	> 25100 nM	> 25100 nM	> 25100 nM	–	O=C1c2ccccc2-c2c1c1ccccc1c(=O)n2CCNCCn1c2c(c3ccccc3c1=O)C(=O)c1ccccc1-2	> 25100 nM	> 25100 nM	> 25100 nM	> 25100 nM	–
676 nM	135 nM	< 5 nM	234 nM	Active	O=C1c2ccccc2-c2c1c1ccccc1c(=O)n2CCCNCCCCNCCCn1c2c(c3ccccc3c1=O)C(=O)c1ccccc1-2	525 nM	< 5 nM	251 nM	562 nM	inactive
2240 nM	8910 nM	1050 nM	1910 nM	–	O=C1c2ccccc2-c2c1c1ccccc1c(=O)n2CCCNCCn1c2c(c3ccccc3c1=O)C(=O)c1ccccc1-2	977 nM	11000 nM	14500 nM	5010 nM	–
